In ChEMBL document CHEMBL4513216, “Probing the Open Global Health Chemical Diversity Library for Multistage-Active Starting Points for Next-Generation Antimalarials” (ACS Infect Dis, 2020):

Experiment: Toxicity liver stage against HepG2, at 10uM
Type: cell-based
Set-up: test concentration 10 uM, cell line HepG2-A16-CD81EGFP
Conditions: human, HepG2-A16-CD81EGFP cells; read-out: INHIBITION
Procedure, shortened: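 Uninfected HepG2-A16-CD81EGFP cells, 3 × 10^3 per well, 1536-well, plated on prespotted compound at 10 μM final, parasite-free screening media added to match infected plates; puromycin 10 μM positive, DMSO 0.5% negative; run in parallel with 48 h PbLuc assay at 37 °C, 5% CO2; viability by CellTiter-Glo luminescence, normalized to controls.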

SMILES | cytotoxicity at 10 µM
NC(=O)C1CCCN1Cc1cccc(NC(=O)c2ccsc2)c1 (stereo unspecified) | 16.3%
COCCc1noc(CN(C)C2CCCN(c3ccc(C)nn3)C2)n1 (stereo unspecified) | 19.3%
COCCO[C@H]1CCN(C(=O)c2ccsc2)[C@H]1Cc1cnn(C)c1 | -72.8%
Cc1nc2c(C)cccc2cc1C(=O)N1CCC2(CCN(C)CC2)C1 | -4.39%
Cn1nc(CO)c2c1CCN(c1ncnc3c1CCNC3)C2 | -0.132%
Cc1ncsc1CCN(C)C(=O)c1ccc(CN2CCCCC2)cc1 | -4.38%
CCN(CC)C(=O)Cn1cc(-c2nc(C(C)C)no2)nn1 | 2.28%
COc1c(F)cc(CN2CCC3(CC2)C(C(=O)O)CC(=O)N3C)cc1Cl (stereo unspecified) | 5.13%
COc1ccc2c(=O)n(CC3CCNC3)ccc2c1OC (stereo unspecified) | 5.76%
Cc1ncnc(NCCCN2CCCCC2CO)c1C (stereo unspecified) | -2.35%
CCN(C)c1ccc(C(=O)NCCCc2ccccn2)cn1 | -43.7%
O=C1CC(c2ccc3ccccc3n2)c2c(n[nH]c2C2CCC2)N1 (stereo unspecified) | -6.43%
O=C(CCc1cc2n(n1)CCNC2)NCCS(=O)(=O)N1CCCC1 | 0.487%
CN(CCCO)C(=O)c1ccc2c(c1)nc(N1CC[C@H](O)C1)n2C | -1.46%
OCCO[C@H]1C[C@@H](O)C12CCN(Cc1nc(C(F)(F)F)no1)CC2 | 0.145%
COCCC1CCCCN1Cc1nc(Cc2cccc(F)c2)no1 (stereo unspecified) | -142%
CSc1nccc(N2CCN(C)C3(CCNC(=O)CC3)C2)n1 (stereo unspecified) | 18.7%
COc1cccc([C@@H]2CCN(Cc3ccc4ccccc4n3)C[C@H]2O)c1 | -16.5%
CCOCCCC(=O)N(C)C(c1cccc(F)c1)c1ccccn1 (stereo unspecified) | -10.2%

SMILES | cytotoxicity at 10 µM
Cn1cc(CCNC(=O)N2CCCC(c3nncn3C)C2)cn1 (stereo unspecified) | -4.41%
Cc1cccc(C)c1OCCNC(=O)CN1CCN(C)CC1C (stereo unspecified) | -6.28%
Cc1cccc(NC(=O)C(C)Nc2cccc(CN3CCOC3=O)c2)c1 (stereo unspecified) | 6.92%
c1ccc(-c2nc(CNCC3CCCN3c3cccnn3)co2)cc1 (stereo unspecified) | -12.7%
Cc1cc(CN2CCN(C(=O)NC(C)Cn3cccn3)CC2)no1 (stereo unspecified) | -7.45%
Cc1cnn(CCNCc2ccc(OCc3cccnc3)cc2)c1 | -12.1%
Cc1nn(C)c(N(C)C)c1CNCc1cccc(Cn2cncn2)c1 | -7.85%
Cc1cnn(CC(C)NCc2ccncc2)c1 (stereo unspecified) | -2.81%
Cc1noc(C(C)C)c1C(=O)NCCC(=O)N1CCCCC1 | 0.632%
Cc1nnc(NC(=O)CN2CCc3nn(C(C)C)c(=O)cc3C2)s1 | -18.9%
CCOc1cccc(CNCc2ccc(NC(=O)NC(C)C)cc2)c1 | -11.5%
CC(=O)N(Cc1noc(C)n1)C1CCN(Cc2cccc(C#N)c2)C1 (stereo unspecified) | -0.645%
Cc1cnn(CC2CCCCN2C(=O)c2ccc3c(c2)COC3)c1 (stereo unspecified) | -24.7%
O=C(CN1CCOC(Cn2cccn2)C1)Nc1ccncc1 (stereo unspecified) | 0.748%
COc1ccc(-c2noc(CN3CC(n4cccn4)C3)n2)c(OC)c1 | -11.2%
CCOc1ccccc1C(CC(=O)Nc1nc(C)cs1)NC(C)=O (stereo unspecified) | -10.9%
O=C(Nc1ccccc1F)C1=NOC2(CCNCC2)C1 | 2.93%
Cn1cc(CN2CCO[C@@H]3CN(Cc4ccoc4)C[C@@H]3C2)cn1 | 2.14%
Cc1noc([C@@H]2C[C@H]3OCC[C@H]3N(C(C)C)C2)n1 | -125%

SMILES | cytotoxicity at 10 µM
COCc1nn(C(C)C)c2c1CCN(Cc1ccccn1)C2 | 8.04%
CN1CCN(Cc2cn3c(n2)CN(Cc2ccc(F)cc2)CC3)CC1 | -113%
O=S(=O)(C1CC1)N1CCc2ncnc(N3CCCC3)c2CC1 | -98.6%
CN1CCN(Cc2cnc3n2CCN(CCc2ccccc2)C3)CC1 | -6.98%
Cc1cnc(N2C[C@H]3C[C@H](C(=O)N4CCN(C)CC4)N(C)[C@H]3C2)nc1 | -135%
COCCN1CCO[C@H]2CCN(C(=O)c3cccs3)CC[C@@H]21 | -0.234%
CO[C@H]1CCN(S(=O)(=O)N(C)C)[C@@H]2CN(Cc3cccnc3)C[C@H]12 | 11.9%
CCC(=O)N1C[C@@H]2CCN(c3cnccn3)C[C@@H]2C1 | -13.2%
CC(c1ccc(F)cc1F)N1CCN(CCC(=O)O)CC1 (stereo unspecified) | -3.6%
CS(=O)(=O)NCc1ncn2c1CN(Cc1cccs1)CCC2 | -66.8%
Cc1nc(CO[C@H]2CN(Cc3ccccn3)[C@@H]3CCCO[C@H]23)cs1 | 1.33%
Cc1cnc(C(=O)N2CCCC(c3c(C)c(=O)nc4n3CCC4)C2)cn1 (stereo unspecified) | -26.5%
COc1cc(OC)cc(-c2cc(CN)nc3ccnn23)c1 | -0.945%
CN(Cc1ccco1)C1CCC12CCN(C(=O)N1CCCC1)CC2 (stereo unspecified) | -1.54%
CC(C)n1nc(CNc2ncccn2)c2c1CN(C1CCOCC1)CC2 | -129%
CCn1cc(C(=O)N2C[C@H]3CC(Oc4ccccc4)C[C@H]3C2)cn1 (stereo partly specified) | 5.75%
CC(=O)N1C[C@H]2CC[C@@H](C1)N(S(=O)(=O)c1cc(F)ccc1C)C2 | 2.91%
CN(C)C1(CNC(=O)CC=Cc2ccc(F)cc2)CCOCC1 | 8.99%
